Assay results published in ChEMBL document CHEMBL4765234 (J Med Chem, 2016).
Activity calls are given as the source filed them. No cut-off for these calls is given here.

How the values were obtained:
[1] = molecular target: T1, Free fatty acid receptor 1 (Homo sapiens, UniProt O14842); assay: Agonist activity at human recombinant full length GPR40 overexpressed in human HEK293 cells assessed as increase in inositol phosphate accumulation in presence of terbium cryptate-labeled anti IP1/d2-labelled IP1 measured after 120 mins by HTRF assay; assay type: functional, cell-based
Summary of the method: (§1)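 HEK293 hGPR40 cells (20K/well) were cultured overnight, washed, and held in IP1 stimulation buffer. IP-1 was measured by competitive HTRF immunoassay with terbium cryptate anti-IP1 mAb and d2-labelled IP1.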

[2] = molecular target: T2, Peroxisome proliferator-activated receptor delta (Homo sapiens) (UniProt Q03181); assay: Displacement of [3H]-[…] from PPARdelta (unknown origin) expressed in baculovirus infected Sf9 insect cells upto 30 uM measured after 10 hrs by microbeta scintillation counting analysis; conditions: dose microM <=30, time 10.0 hrs
T2 sequence (whole entry): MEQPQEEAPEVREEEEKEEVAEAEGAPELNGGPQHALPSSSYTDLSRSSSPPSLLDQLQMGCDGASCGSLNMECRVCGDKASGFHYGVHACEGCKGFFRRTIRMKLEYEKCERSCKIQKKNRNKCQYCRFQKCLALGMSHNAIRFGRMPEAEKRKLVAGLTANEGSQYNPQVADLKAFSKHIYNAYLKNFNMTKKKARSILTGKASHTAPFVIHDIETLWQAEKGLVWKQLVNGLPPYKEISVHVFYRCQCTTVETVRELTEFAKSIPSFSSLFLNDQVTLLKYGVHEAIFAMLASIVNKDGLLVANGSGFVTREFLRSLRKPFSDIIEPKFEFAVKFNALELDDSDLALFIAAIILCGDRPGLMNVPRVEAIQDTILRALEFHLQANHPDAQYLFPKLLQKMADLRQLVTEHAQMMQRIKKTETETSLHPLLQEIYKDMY
Summary of the method: (§2)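 Scintillation proximity assay. Sf9 lysates with baculovirus-expressed PPARα (0.3 μg), PPARδ (0.5 μg) or PPARγ (1.25 μg), each with RXRα, were bound via biotinylated DR2 oligo (0.126 nM) to streptavidin yttrium silicate beads. Buffer was HEPES pH 7.8 with KCl, MgCl2, DTT, CHAPS, 14% glycerol and salmon sperm DNA. A 3H reference agonist ligand was used, with 11 compound concentrations, for 10 h. Nonspecific binding was defined with 10000 nM unlabeled reference. Ki was derived from IC50.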

[3] = molecular target: T1, Free fatty acid receptor 1; assay: Agonist activity at human recombinant full-length Prolink-tagged GPR40 fused with EA-tagged beta-arrestin expressed in human HEK293 cells assessed as induction of beta-arrestin recruitment measured after 90 mins by beta-galactosidase based PathHunter assay relative to control; assay type: cell-based; conditions: filed as agonist
Summary of the method: (§3)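 PathHunter β-gal complementation. Cells were incubated overnight at 5000/well in medium with 1% heat-inactivated FBS. Compound was added as a 20-point 2-fold series from a top final of 100 μM (1% DMSO) for 90 min at 37 °C, followed by detection reagents and chemiluminescence read after 1 h at rt.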

[4] = molecular target: Free fatty acid receptor 1 (Rattus norvegicus) (UniProt Q8K3T4); assay: Agonist activity at Prolink-tagged rat GPR40 fused with EA-tagged beta-arrestin expressed in human U2OS cells assessed as induction of beta-arrestin recruitment measured after 90 mins by beta-galactosidase based PathHunter assay relative to control; assay type: cell-based; conditions: filed as agonist; summary of the method: as §3
[5] = molecular target: Free fatty acid receptor 1 (Mus musculus) (UniProt Q76JU9); assay: Agonist activity at Prolink-tagged mouse GPR40 fused with EA-tagged beta-arrestin expressed in human U2OS cells assessed as induction of beta-arrestin recruitment measured after 90 mins by beta-galactosidase based PathHunter assay relative to control; assay type: cell-based; conditions: filed as agonist; summary of the method: as §3
[6] = molecular target: T1, Free fatty acid receptor 1; assay: Agonist activity at human recombinant full length GPR40 overexpressed in human HEK293 cells assessed as increase in intracellular calcium level measured over 3 mins by calcium 4 dye based FLIPR assay relative to 100 uM linoleic acid; assay type: functional, cell-based; conditions: filed as agonist
Summary of the method: (§4)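 HEK293 cells overexpressing hGPR40 (25K/well) were cultured overnight in DMEM/F12 with 0.2% FBS and geneticin. Compound was tested at 40 μM–0.1 nM final (20-point, 1% DMSO), and FLIPR fluorescence was read over 3 min.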

[7] = molecular target: T1, Free fatty acid receptor 1; assay: Displacement of [3H]-TAK-875 from human recombinant full-length GPR40 expressed in human HEK293 cell membrane incubated for 2 hrs by solid scintillation counting method; assay type: cell membranes
[8] = molecular target: T1, Free fatty acid receptor 1; assay: Agonist activity at human recombinant full length GPR40 overexpressed in human HEK293 cells assessed as increase in inositol phosphate accumulation in presence of terbium cryptate-labeled anti IP1/d2-labelled IP1 measured after 120 mins by HTRF assay relative to AMG837; assay type: functional, cell-based; conditions: filed as agonist; summary of the method: as §1
[9] = molecular target: T3, Peroxisome proliferator-activated receptor gamma (Homo sapiens) (UniProt P37231); assay: Displacement of [3H]-[…] from PPARgamma (unknown origin) expressed in baculovirus infected Sf9 insect cells upto 30 uM measured after 10 hrs by microbeta scintillation counting analysis; conditions: dose microM <=30, time 10.0 hrs; summary of the method: as §2
T3 sequence (whole entry): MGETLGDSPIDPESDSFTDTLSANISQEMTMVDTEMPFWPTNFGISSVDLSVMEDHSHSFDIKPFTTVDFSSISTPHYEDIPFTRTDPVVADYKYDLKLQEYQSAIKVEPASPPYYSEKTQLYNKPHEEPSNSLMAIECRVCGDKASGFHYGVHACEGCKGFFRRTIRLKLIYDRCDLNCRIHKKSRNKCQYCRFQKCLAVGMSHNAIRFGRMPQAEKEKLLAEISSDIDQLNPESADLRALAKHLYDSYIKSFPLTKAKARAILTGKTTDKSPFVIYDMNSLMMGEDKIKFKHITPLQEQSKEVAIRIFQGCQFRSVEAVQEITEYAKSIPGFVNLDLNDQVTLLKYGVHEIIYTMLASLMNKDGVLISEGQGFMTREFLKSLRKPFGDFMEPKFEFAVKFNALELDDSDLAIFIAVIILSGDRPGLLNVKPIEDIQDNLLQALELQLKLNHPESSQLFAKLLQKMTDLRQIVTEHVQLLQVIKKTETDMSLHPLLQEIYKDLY

[10] = molecular target: Voltage-gated inwardly rectifying potassium channel KCNH2 (Homo sapiens, UniProt Q12809); assay: Inhibition of human ERG
[11] = molecular target: T1, Free fatty acid receptor 1; assay: Agonist activity at human recombinant full-length Prolink-tagged GPR40 fused with EA-tagged beta-arrestin expressed in human HEK293 cells assessed as induction of beta-arrestin recruitment measured after 90 mins by beta-galactosidase based PathHunter assay; assay type: cell-based; summary of the method: as §3
[12] = molecular target: Free fatty acid receptor 1 (Mus musculus, UniProt Q76JU9); assay: Agonist activity at Prolink-tagged mouse GPR40 fused with EA-tagged beta-arrestin expressed in human U2OS cells assessed as induction of beta-arrestin recruitment measured after 90 mins by beta-galactosidase based PathHunter assay; assay type: cell-based; summary of the method: as §3
[13] = molecular target: T1, Free fatty acid receptor 1; assay: Agonist activity at human recombinant full length GPR40 overexpressed in human HEK293 cells assessed as increase in intracellular calcium level measured over 3 mins by calcium 4 dye based FLIPR assay; assay type: functional, cell-based; summary of the method: as §4
[14] = molecular target: T4, Peroxisome proliferator-activated receptor alpha (Homo sapiens) (UniProt Q07869); assay: Displacement of [3H]-[…] from PPARalpha (unknown origin) expressed in baculovirus infected Sf9 insect cells upto 30 uM measured after 10 hrs by microbeta scintillation counting analysis; conditions: dose microM <=30, time 10.0 hrs; summary of the method: as §2
T4 sequence (whole entry): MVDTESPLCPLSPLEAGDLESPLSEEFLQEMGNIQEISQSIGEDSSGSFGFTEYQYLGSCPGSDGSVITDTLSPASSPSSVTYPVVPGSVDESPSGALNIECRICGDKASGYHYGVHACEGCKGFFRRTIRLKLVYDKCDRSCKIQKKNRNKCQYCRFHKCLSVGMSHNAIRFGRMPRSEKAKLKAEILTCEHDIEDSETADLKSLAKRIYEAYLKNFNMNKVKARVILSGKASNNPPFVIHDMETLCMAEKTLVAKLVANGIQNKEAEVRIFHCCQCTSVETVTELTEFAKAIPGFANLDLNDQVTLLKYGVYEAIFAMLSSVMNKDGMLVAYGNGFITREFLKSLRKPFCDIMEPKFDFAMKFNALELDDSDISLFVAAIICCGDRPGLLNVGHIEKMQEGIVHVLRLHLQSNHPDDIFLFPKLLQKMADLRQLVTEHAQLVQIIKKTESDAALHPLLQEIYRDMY

[15] = molecular target: Free fatty acid receptor 1 (Rattus norvegicus, UniProt Q8K3T4); assay: Agonist activity at Prolink-tagged rat GPR40 fused with EA-tagged beta-arrestin expressed in human U2OS cells assessed as induction of beta-arrestin recruitment measured after 90 mins by beta-galactosidase based PathHunter assay; assay type: cell-based; summary of the method: as §3
[16] = Protein binding in plasma (unknown origin) by equilibrium dialysis method; assay type: ADME, cell-free; conditions: human, read-out: PPB
Summary of the method: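 Plasma protein binding measured by equilibrium dialysis.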

[17] = Protein binding in C57BL/6 mouse plasma at 3 microg/kg, iv by LC-MS/MS analysis; assay type: ADME, organism-based; conditions: in vivo, 0.003 mg/kg, dose 3 µg/kg
[18] = AUC in hyperglycemic Balb/c mouse plasma at 1 mg/kg measured upto 60 mins; assay type: ADME, organism-based; design: dose 1 mg/kg, time <=60
[19] = Drug distribution in C57BL/6 mouse colon at 3 microg/kg, iv administered as single dose observed at 20 to 40 mins by LC-MS/MS analysis; assay type: ADME, organism-based; conditions: in vivo, 0.003 mg/kg, time 20-40 min, dose 3 µg/kg
Summary of the method: (§5)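 Tracer microdose study in fed male C57BL/6 mice: single 3 μg/kg IV dose in 25% HP-BCD. Mice were killed by cervical dislocation, and spleen, ascending colon, skeletal muscle and plasma were sampled at 20 and 40 min.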

[20] = molecular target: Free fatty acid receptor 1 (Mus musculus) (UniProt Q76JU9); assay: Agonist activity at GPR40 in mouse MIN6 cells assessed as induction of glucose-mediated insulin secretion incubated for 2 hrs by ELISA; assay type: cell-based; conditions: filed as agonist
Summary of the method: (§6)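 Glucose-dependent insulin secretion in mouse MIN6 cells or rat islet cells, scored as secretion above the glucose-alone level.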

[21] = molecular target: Free fatty acid receptor 1 (Rattus norvegicus) (UniProt Q8K3T4); assay: Agonist activity at GPR40 in Sprague-Dawley rat pancreatic islets assessed as induction of glucose-mediated insulin secretion measured after 90 mins in EBSS buffer by ELISA; assay type: tissue-based; conditions: Pancreatic islet, filed as agonist; summary of the method: as §6
[22] = system: Mus musculus; assay: Hypoglycemic activity in Balb/c mouse assessed as effective dose causing reduction in blood glucose level administered orally 60 mins prior to glucose challenge measured for 60 mins by IPGTT; assay type: functional; conditions: po, 1 h
[23] = Drug distribution in C57BL/6 mouse spleen at 3 microg/kg, iv administered as single dose observed at 20 to 40 mins by LC-MS/MS analysis; assay type: ADME, organism-based; conditions: in vivo, 0.003 mg/kg, time 20-40 min, dose 3 µg/kg; summary of the method: as §5
[24] = AUC in hyperglycemic Balb/c mouse plasma at 29.4 mg/kg measured upto 60 mins; assay type: ADME, organism-based; design: dose 29.4 mg/kg, time <=60
[25] = system: Rattus norvegicus; assay: Hypoglycemic activity in Zucker fatty diabetes mellitus rat model assessed as reduction in blood glucose level at 3 mg/kg, po administered for 21 days and measured at 10 to 60 mins post glucose challenge on day 1 by OGTT; assay type: functional, organism-based; conditions: time 21.0 day
[26] = system: Rattus norvegicus; assay: Hypoglycemic activity in Zucker fatty diabetes mellitus rat model assessed as increase in insulin levels in plasma at 3 mg/kg, po administered for 21 days and measured at 10 to 60 mins post glucose challenge on day 1 by OGTT; assay type: functional, organism-based; conditions: time 21.0 day

Free fatty acid receptor 1 (Rattus norvegicus), sequence (Q8K3T4 whole entry, the tested form may be a part): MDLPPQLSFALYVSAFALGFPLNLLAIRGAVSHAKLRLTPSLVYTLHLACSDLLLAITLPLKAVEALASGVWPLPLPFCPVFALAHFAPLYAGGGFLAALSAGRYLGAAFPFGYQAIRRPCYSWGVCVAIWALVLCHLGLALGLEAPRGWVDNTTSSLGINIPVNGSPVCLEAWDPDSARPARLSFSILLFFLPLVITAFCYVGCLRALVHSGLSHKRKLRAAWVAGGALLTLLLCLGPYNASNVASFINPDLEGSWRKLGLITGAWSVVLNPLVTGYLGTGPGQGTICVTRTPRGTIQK
Free fatty acid receptor 1 (Rattus norvegicus, UniProt Q8K3T4), sequence (Q8K3T4 whole entry, the tested form may be a part): as above
T1 sequence (O14842 whole entry): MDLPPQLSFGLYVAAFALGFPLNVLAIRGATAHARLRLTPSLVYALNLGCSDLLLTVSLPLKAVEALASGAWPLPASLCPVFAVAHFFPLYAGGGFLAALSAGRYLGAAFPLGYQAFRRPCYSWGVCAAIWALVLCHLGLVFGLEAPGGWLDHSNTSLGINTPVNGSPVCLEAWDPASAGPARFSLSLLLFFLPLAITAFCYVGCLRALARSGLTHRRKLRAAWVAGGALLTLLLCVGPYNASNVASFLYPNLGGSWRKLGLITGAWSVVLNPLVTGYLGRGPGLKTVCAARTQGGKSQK
Free fatty acid receptor 1 (Mus musculus), sequence (Q76JU9 whole entry, the tested form may be a part): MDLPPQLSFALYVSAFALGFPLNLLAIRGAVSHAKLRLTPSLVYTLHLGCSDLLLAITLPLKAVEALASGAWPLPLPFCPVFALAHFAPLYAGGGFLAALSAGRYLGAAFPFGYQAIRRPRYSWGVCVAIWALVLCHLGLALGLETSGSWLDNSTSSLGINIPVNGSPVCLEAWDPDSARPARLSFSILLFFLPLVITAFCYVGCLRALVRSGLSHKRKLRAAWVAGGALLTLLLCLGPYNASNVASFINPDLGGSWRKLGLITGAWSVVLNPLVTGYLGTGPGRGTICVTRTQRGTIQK
Free fatty acid receptor 1 (Mus musculus, UniProt Q76JU9), sequence (Q76JU9 whole entry, the tested form may be a part): as above
Voltage-gated inwardly rectifying potassium channel KCNH2, sequence (Q12809 whole entry, the tested form may be a part): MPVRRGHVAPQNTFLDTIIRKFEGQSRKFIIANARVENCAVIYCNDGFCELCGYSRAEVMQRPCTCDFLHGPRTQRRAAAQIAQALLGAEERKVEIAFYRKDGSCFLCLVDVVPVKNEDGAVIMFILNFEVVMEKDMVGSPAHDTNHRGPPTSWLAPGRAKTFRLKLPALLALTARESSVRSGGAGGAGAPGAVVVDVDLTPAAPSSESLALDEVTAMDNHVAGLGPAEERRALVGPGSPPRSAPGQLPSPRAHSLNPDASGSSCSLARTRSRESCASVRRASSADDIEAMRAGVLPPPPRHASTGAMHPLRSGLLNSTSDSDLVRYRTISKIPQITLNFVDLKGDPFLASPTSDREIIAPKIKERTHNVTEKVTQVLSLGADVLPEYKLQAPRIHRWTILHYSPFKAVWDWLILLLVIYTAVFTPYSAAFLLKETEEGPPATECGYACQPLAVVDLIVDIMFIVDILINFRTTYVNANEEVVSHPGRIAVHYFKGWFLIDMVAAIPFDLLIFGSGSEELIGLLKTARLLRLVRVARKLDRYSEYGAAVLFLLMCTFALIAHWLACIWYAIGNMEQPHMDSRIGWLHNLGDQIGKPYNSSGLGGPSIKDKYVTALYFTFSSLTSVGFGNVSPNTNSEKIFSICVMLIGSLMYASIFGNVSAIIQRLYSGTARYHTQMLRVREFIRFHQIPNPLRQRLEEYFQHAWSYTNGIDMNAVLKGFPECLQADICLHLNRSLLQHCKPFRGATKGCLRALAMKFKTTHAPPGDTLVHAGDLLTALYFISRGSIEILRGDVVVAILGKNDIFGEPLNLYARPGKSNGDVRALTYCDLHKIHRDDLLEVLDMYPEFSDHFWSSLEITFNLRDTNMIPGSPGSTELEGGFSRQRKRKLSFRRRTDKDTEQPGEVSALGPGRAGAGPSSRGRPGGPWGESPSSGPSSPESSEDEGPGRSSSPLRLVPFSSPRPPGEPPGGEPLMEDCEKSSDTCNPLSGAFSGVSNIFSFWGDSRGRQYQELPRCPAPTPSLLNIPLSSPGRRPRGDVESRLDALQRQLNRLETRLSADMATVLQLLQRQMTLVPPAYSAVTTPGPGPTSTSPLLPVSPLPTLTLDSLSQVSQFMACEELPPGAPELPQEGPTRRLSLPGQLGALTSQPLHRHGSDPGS

## CC#C[C@@H](CC(=O)O)c1ccc(OCc2ccc(CN3CCC4(C=Cc5ccccc54)CC3)c(OC)c2)cc1
[1]
  EC50: 7.4 nM
[2]
  Activity: inactive
[3]
  Emax: 140%
[4]
  Emax: 119%
[5]
  Emax: 128%
[6]
  Emax: 61%
[7]
  Ki: 2.5 nM
[8]
  Emax: 345%
[9]
  Activity: inactive
[10]
  Ki: 6300 nM
[11]
  EC50: 10 nM
[12]
  EC50: 1.4 nM
[13]
  EC50: 17 nM
[14]
  Activity: inactive
[15]
  EC50: 3 nM
[16]
  fraction unbound: < 0.01

## CC#C[C@@H](CC(=O)O)c1ccc(OCc2cccc(-c3ccc(C(F)(F)F)cc3)c2)cc1
[17]
  PPB: Active
[18]
  AUC at 1 h: 33900 ng·h/mL
[2]
  Activity: inactive
[19]
  Drug uptake: Not Active
[20]
  Activity: Active
[4]
  Emax: 148%
[5]
  Emax: 137%
[21]
  Activity: Active
[9]
  Activity: inactive
[22]
  ED90: 1 mg/kg
[23]
  Drug uptake: Not Active
[12]
  EC50: 1.5 nM
[14]
  Activity: inactive
[15]
  EC50: 3.2 nM
[16]
  fraction unbound: < 0.01

## Cc1cc(OCCCS(C)(=O)=O)cc(C)c1-c1cccc(COc2ccc3c(c2)OC[C@H]3CC(=O)O)c1
[2]
  Activity: inactive
[9]
  Activity: inactive
[22]
  ED90: 29.4 mg/kg
[14]
  Activity: inactive
[24]
  AUC at 1 h: 7370 ng·h/mL
[16]
  fraction unbound: < 0.01

## CN(CCOc1ccc(CC2SC(=O)NC2=O)cc1)c1ccccn1 (centres undefined)
[25]
  Activity: inactive
[26]
  Activity: inactive

## CC#C[C@@H](CC(=O)O)c1ccc(OCc2ccc(CN3CCC4(C=Cc5ccccc54)CC3)c(F)c2)cc1
[1]
  EC50: 2.3 nM
[2]
  Activity: inactive
[3]
  Emax: 135%
[4]
  Emax: 145%
[5]
  Emax: 148%
[6]
  Emax: 51%
[7]
  Ki: 4 nM
[8]
  Emax: 210%
[9]
  Activity: inactive
[11]
  EC50: 9.3 nM
[12]
  EC50: 1.2 nM
[13]
  EC50: 17 nM
[14]
  Activity: inactive
[15]
  EC50: 1.3 nM
[16]
  fraction unbound: < 0.01
